Results taken from PubChem BioAssay AID504933 (The Scripps Research Institute Molecular Screening Center, 2011).

Molecular target: Nuclear receptor subfamily 5 group A member 2 (Homo sapiens) (UniProt O00482)
Test: StAR luciferase signal decrease with LRH-1 – cell-based, StAR promoter, luminescence, assay provider, powder samples, LRH-1 inverse agonist project, late-stage follow-up (AID 504933)
Conditions: HEK293T LRH1 + StAR-luciferase reporter, 20 h
How it was run: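 Test system: HEK293T with LRH1 plus StAR luciferase reporter. Read-out: IC50 from four-parameter sigmoidal fit of inhibition versus DMSO wells. Replication: triplicate wells per concentration. Controls: DMSO vehicle wells. Signal: luminescence. Incubation: 24 h bulk transfection before re-plating, then 20 h compound exposure.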

Sequence of Nuclear receptor subfamily 5 group A member 2 (Homo sapiens) (O00482 whole entry, looked up): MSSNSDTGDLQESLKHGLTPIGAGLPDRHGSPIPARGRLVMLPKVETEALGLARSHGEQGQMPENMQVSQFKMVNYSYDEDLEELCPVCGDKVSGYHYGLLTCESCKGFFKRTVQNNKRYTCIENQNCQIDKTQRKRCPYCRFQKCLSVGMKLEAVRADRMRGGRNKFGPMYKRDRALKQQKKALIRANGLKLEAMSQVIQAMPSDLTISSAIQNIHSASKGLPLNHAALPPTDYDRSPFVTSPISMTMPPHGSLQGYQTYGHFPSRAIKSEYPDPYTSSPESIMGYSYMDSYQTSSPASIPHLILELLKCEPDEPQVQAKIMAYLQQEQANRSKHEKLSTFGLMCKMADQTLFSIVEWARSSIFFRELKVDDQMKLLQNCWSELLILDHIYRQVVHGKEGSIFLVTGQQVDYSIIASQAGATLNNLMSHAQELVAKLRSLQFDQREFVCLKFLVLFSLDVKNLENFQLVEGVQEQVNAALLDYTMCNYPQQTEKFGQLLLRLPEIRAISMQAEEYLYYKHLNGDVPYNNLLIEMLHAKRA

Row | IC50 | Compound
1 | 2120 nM | O=c1cc(N2CCN(c3cccc(C(F)(F)F)c3)CC2)[nH]c(=O)n1C1CCCCC1
2 | 2050 nM | O=c1cc(N2CCN(c3cccc(Cl)c3)CC2)[nH]c(=O)n1C1CCCCC1
